{"source": "ChEMBL document CHEMBL3392964", "about": "“Design, synthesis, and evaluation of novel imidazo[1,2-a][1,3,5]triazines and their derivatives as focal adhesion kinase inhibitors with antitumor activity” (J Med Chem, 2015)", "key": {"U-87 MG [1]": {"tested_on": "U-87 MG", "experiment": "Induction of apoptosis in human U87MG cells assessed as viable cells at 3 uM after 24 hrs by Annexin V-PE/7-AAD staining-based FACS analysis (reference value: 96.7%)", "format": "functional, U-87MG ATCC", "conditions": "read-out: Activity"}, "Focal adhesion kinase 1 [2]": {"biological_target": "T1, Focal adhesion kinase 1 (Homo sapiens, UniProt Q05397)", "T1 sequence (Q05397 2-1052 limits assumed)": "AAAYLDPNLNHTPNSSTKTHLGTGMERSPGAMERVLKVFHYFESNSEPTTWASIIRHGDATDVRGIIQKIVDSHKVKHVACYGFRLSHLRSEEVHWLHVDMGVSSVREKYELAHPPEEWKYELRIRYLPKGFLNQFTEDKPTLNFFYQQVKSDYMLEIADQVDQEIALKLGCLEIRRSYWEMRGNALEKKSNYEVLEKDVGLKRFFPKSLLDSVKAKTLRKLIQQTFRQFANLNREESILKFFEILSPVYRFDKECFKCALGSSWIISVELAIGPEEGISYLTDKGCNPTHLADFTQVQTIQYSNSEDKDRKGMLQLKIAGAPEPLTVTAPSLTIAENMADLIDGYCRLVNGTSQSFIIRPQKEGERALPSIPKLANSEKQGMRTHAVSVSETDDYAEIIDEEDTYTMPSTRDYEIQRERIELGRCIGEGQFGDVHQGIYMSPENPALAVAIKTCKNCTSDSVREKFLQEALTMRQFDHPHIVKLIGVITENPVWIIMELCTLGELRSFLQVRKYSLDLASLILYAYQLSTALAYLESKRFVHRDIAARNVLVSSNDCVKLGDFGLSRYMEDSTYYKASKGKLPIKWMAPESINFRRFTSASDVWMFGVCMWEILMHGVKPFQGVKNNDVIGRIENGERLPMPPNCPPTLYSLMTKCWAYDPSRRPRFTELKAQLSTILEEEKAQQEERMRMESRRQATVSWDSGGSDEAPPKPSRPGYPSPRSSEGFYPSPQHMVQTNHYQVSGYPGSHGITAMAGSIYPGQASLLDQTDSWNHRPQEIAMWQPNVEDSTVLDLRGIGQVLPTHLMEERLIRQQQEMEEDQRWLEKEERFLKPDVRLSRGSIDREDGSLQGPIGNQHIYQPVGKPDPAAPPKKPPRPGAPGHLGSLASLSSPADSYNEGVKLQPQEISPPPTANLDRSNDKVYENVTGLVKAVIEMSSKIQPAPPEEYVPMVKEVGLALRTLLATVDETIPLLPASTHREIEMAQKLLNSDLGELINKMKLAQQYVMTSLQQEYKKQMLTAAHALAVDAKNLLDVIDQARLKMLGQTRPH", "experiment": "Inhibition of FAK phosphorylation at tyrosine 397 in human PC3 cells after 48 hrs by FACEFAK ELISA", "format": "cell-based", "conditions": "PC-3", "how_it_was_run": "(§1)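 Cells in DMEM with 10% FBS, 3 × 10^3 per well, treated 48 h at 0.1, 1 and 10 μM. Fixed in 4% formaldehyde; antibodies to pTyr397-FAK or total FAK, HRP secondary, read at 450 nm. Crystal violet cell count at 595 nm. Phospho-FAK normalised to total FAK and cell number; fold decrease versus control, triplicate readings, three independent experiments.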"}, "MDA-MB-231 [3]": {"tested_on": "MDA-MB-231", "experiment": "Inhibition of colony formation in human MDA-MB-231 cells after 2 weeks by crystal violet staining-based assay", "format": "functional, cell-based", "how_it_was_run": "(§2)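 Seeding: 250 cells per well for HCT-116, 300 for U87MG, MDA-MB-231 and PC-3; incubated overnight, then exposed to a range of concentrations for 2 weeks. Fixed in 4% paraformaldehyde 30 min at room temperature, stained with 0.1% crystal violet. Colonies over 50 cells counted; colony formation rate calculated; IC50 by nonlinear regression.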"}, "[4]": {"experiment": "Cell cycle arrest in human U87MG cells at < 3 uM after 24 hrs by propidium iodide staining-based flow cytometry", "format": "functional", "conditions": "U-87MG ATCC", "how_it_was_run": "(§3)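 Cells plated at 10^5 per well, left overnight, then exposed 24 h to compound or vehicle; stained 15 min at 37 °C with propidium iodide/Triton buffer; DNA content by flow cytometry, phase distribution fitted by Dean–Jett–Fox; HCT-116 at 0.3–0.5 μM, U87-MG at 0.3–3 μM; significance by unpaired Student's t test; one representative experiment.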"}, "PC-3": {"tested_on": "PC-3", "experiment": "(§4) Inhibition of colony formation in human PC3 cells after 2 weeks by crystal violet staining-based assay", "format": "functional, cell-based", "how_it_was_run": "as §2"}, "[5]": {"experiment": "as §4", "format": "functional, cell-based", "conditions": "PC-3, 336 h", "how_it_was_run": "as §2"}, "U-87 MG [6]": {"tested_on": "U-87 MG", "experiment": "Induction of apoptosis in human U87MG cells assessed as necrotic cells at 3 uM after 24 hrs by Annexin V-PE/7-AAD staining-based FACS analysis (reference value: 1.06%)", "format": "functional, U-87MG ATCC"}, "[7]": {"experiment": "Cell cycle arrest in human HCT116 cells assessed as accumulation at S phase at 0.5 uM after 24 hrs by propidium iodide staining-based flow cytometry (reference value: 17.7%)", "format": "functional", "conditions": "HCT-116", "how_it_was_run": "as §3"}, "[8]": {"experiment": "Antimigratory activity in human U87MG cells at 3 uM […] by transwell membrane assay", "format": "functional, U-87MG ATCC"}, "Focal adhesion kinase 1 [9]": {"biological_target": "T1, Focal adhesion kinase 1", "experiment": "Inhibition of FAK phosphorylation at tyrosine 397 in human MDA-MB-231 cells after 48 hrs by FACEFAK ELISA", "format": "cell-based", "how_it_was_run": "as §1"}, "MDA-MB-231 [10]": {"tested_on": "MDA-MB-231", "experiment": "Antiproliferative activity against human MDA-MB-231 cells after 48 hrs by WST-1 assay", "format": "functional, cell-based", "conditions": "MDA-MB-231, 48 h", "how_it_was_run": "(§5)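 Exponentially growing cells in DMEM/10% FBS seeded at 5 × 10^3 per well, left overnight, then exposed 48 h to compounds diluted from DMSO; WST-1 added for 2 h, absorbance at 450 nm (reference 620 nm); viability as ratio to DMSO controls; three independent experiments, triplicate points; IC50 by nonlinear regression (log inhibitor vs normalized response, variable slope).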"}, "[11]": {"experiment": "Cell cycle arrest in human U87MG cells assessed as accumulation at G2 phase at 3 uM after 24 hrs by propidium iodide staining-based flow cytometry relative to control", "format": "functional", "conditions": "U-87MG ATCC", "how_it_was_run": "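U87-MG cells plated at 10^5 per well, incubated overnight, then exposed to compound or vehicle control for 24 h. Cells stained with propidium iodide in PI/triton buffer for 15 min at 37 °C and analysed by flow cytometry. Cell-cycle phases were assigned by the Dean–Jett–Fox method. Significance was tested by unpaired Student's t test, and one representative experiment is shown.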"}, "U-87MG ATCC": {"tested_on": "U-87MG ATCC", "experiment": "(§6) Inhibition of colony formation in human U87MG cells after 2 weeks by crystal violet staining-based assay", "format": "functional, cell-based", "how_it_was_run": "as §2"}, "[12]": {"experiment": "as §6", "format": "functional, cell-based, U-87MG ATCC", "conditions": "U-87 MG, 336 h", "how_it_was_run": "as §2"}, "HCT-116 [13]": {"tested_on": "HCT-116", "experiment": "Induction of apoptosis in human HCT116 cells assessed as apoptotic cells at 0.5 uM after 24 hrs by Annexin V-PE/7-AAD staining-based FACS analysis relative to control", "format": "functional"}, "[14]": {"biological_target": "Protein-tyrosine kinase 2-beta (Homo sapiens) (UniProt Q14289)", "sequence (Q14289 whole entry, looked up)": "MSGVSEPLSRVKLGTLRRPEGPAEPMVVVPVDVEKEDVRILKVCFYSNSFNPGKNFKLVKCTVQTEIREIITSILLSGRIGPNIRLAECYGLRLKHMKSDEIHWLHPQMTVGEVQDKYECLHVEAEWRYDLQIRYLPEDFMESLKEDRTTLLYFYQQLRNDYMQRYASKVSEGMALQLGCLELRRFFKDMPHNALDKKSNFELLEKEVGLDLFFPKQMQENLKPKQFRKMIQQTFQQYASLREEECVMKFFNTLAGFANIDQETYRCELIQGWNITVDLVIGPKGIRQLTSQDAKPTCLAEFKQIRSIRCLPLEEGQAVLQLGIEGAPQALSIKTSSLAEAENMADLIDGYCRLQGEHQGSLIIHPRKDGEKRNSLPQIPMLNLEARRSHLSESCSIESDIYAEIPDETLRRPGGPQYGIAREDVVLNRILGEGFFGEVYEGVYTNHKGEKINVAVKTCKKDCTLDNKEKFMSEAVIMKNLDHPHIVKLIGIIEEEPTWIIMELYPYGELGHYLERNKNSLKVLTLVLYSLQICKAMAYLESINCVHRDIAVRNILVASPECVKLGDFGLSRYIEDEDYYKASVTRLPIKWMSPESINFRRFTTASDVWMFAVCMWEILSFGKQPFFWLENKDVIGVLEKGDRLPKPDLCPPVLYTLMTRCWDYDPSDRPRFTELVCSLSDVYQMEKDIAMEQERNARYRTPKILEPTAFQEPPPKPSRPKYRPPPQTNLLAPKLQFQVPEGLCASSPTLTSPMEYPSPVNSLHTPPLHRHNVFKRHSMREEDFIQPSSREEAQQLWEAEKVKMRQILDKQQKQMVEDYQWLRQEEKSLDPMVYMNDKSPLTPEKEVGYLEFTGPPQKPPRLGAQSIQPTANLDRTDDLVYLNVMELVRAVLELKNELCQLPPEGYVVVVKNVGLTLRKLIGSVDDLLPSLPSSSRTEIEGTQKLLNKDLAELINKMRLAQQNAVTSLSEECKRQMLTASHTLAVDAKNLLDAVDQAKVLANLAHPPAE", "experiment": "Inhibition of human recombinant Pyk2 using poly[Glu:Tyr] as substrate at 1 uM by [gamma-33P]ATP-based assay", "how_it_was_run": "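Radioactive kinase assay with [γ33P]ATP and human recombinant kinase, compound tested at 1 μM.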"}, "HCT-116 [15]": {"tested_on": "HCT-116", "experiment": "Induction of apoptosis in human HCT116 cells assessed as early apoptotic cells at 0.5 uM after 24 hrs by Annexin V-PE/7-AAD staining-based FACS analysis (reference value: 4.68%)", "format": "functional"}, "Focal adhesion kinase 1 [16]": {"biological_target": "T1, Focal adhesion kinase 1", "experiment": "Inhibition of FAK phosphorylation at tyrosine 397 in human U87MG cells after 48 hrs by FACEFAK ELISA", "format": "cell-based", "conditions": "U-87MG ATCC", "how_it_was_run": "as §1"}, "[17]": {"experiment": "Antiinvasive activity in human U87MG cells after 24 hrs by matrigel assay", "format": "functional, U-87MG ATCC", "how_it_was_run": "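U-87MG pre-exposed 24 h to compound or DMSO in 3% FBS, then 4 × 10^4 cells seeded in upper chamber of impedance-based CIM-16 plate (8 μm pore membrane) coated with Matrigel/collagen; lower chamber 10% FBS; cell index monitored at 37 °C, 5% CO2 for 12 h; slope (1/h) over set interval, DMSO slope set to 100; duplicate wells, repeated twice.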"}, "HCT-116 [18]": {"tested_on": "HCT-116", "experiment": "Induction of apoptosis in human HCT116 cells assessed as viable cells at 0.5 uM after 24 hrs by Annexin V-PE/7-AAD staining-based FACS analysis (reference value: 93.2%)", "format": "functional", "conditions": "HCT-116, 24 h, read-out: Activity"}, "U-87 MG [19]": {"tested_on": "U-87 MG", "experiment": "Induction of apoptosis in human U87MG cells assessed as early apoptotic cells at 3 uM after 24 hrs by Annexin V-PE/7-AAD staining-based FACS analysis (reference value: 0.691%)", "format": "functional, U-87MG ATCC"}, "[20]": {"experiment": "Antiproliferative activity against human HCT116 cells after 48 hrs by WST-1 assay", "format": "functional, cell-based", "conditions": "HCT-116, 48 h", "how_it_was_run": "as §5"}, "Focal adhesion kinase 1 [21]": {"biological_target": "T1, Focal adhesion kinase 1", "experiment": "Inhibition of FAK phosphorylation at tyrosine 397 in human HCT116 cells after 48 hrs by FACEFAK ELISA", "format": "cell-based", "conditions": "HCT-116", "how_it_was_run": "as §1"}, "U-87 MG [22]": {"tested_on": "U-87 MG", "experiment": "Reduction of cell adherence in human U87MG cells at 3 uM after 30 mins by toluidine blue staining-based […]", "format": "functional, U-87MG ATCC", "design": "scale not given: the % may be the effect or the level left", "how_it_was_run": "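U87-MG cells grown in 10% serum, trypsinised, diluted to 100 000 cells/mL in 10% serum medium, then treated 30 min with compound or DMSO. 20 000 cells per well allowed to attach 1 h. Fixed in 4% paraformaldehyde 30 min, stained with 0.1% toluidine blue in 4% PFA 30 min, washed, OD read at 620 nm for attached cells.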"}, "[23]": {"experiment": "Cell cycle arrest in human U87MG cells assessed as accumulation at G2/M phase at 3 uM after 24 hrs by propidium iodide staining-based flow cytometry (reference value: 20%)", "format": "functional", "conditions": "U-87MG ATCC", "how_it_was_run": "as §3"}, "HCT-116 [24]": {"tested_on": "HCT-116", "experiment": "Induction of apoptosis in human HCT116 cells assessed as necrotic cells at 0.5 uM after 24 hrs by Annexin V-PE/7-AAD staining-based FACS analysis (reference value: 0.885%)", "format": "functional"}}, "note": "The source made the active and inactive calls. The rule behind the calls is not given here."}
{"smiles": "C=COC(=O)NCc1ccc(Nc2nc(Nc3ccccc3C(=O)NC)n3ccnc3n2)cc1", "values": [{"measurement": "viability at 3 µM", "setting": "U-87 MG [1]", "result": 97.4, "unit": "%"}, {"measurement": "inhibition", "setting": "Focal adhesion kinase 1 [2]", "result": "Dose-dependent effect"}, {"measurement": "inhibition", "setting": "MDA-MB-231 [3]", "result": "Dose-dependent effect"}, {"measurement": "IC50", "setting": "MDA-MB-231 [3]; MDA-MB-231, 336 h", "result": 140, "unit": "nM"}, {"measurement": "Activity", "setting": "[4]", "result": "Active"}, {"measurement": "inhibition", "setting": "PC-3", "result": "Dose-dependent effect"}, {"measurement": "IC50", "setting": "[5]", "result": 630, "unit": "nM"}, {"measurement": "Activity", "setting": "U-87 MG [6]", "result": 0.804, "unit": "%"}, {"measurement": "Activity", "setting": "[7]", "result": 11.6, "unit": "%"}, {"measurement": "Activity", "setting": "[8]", "result": 69.5, "unit": "%"}, {"measurement": "inhibition", "setting": "Focal adhesion kinase 1 [9]", "result": "Dose-dependent effect"}, {"measurement": "IC50", "setting": "MDA-MB-231 [10]", "result": 800, "unit": "nM"}, {"measurement": "Ratio", "setting": "[11]", "result": 2.9}, {"measurement": "inhibition", "setting": "U-87MG ATCC", "result": "Dose-dependent effect"}, {"measurement": "IC50", "setting": "[12]", "result": 420, "unit": "nM"}, {"measurement": "Activity", "setting": "HCT-116 [13]", "result": 25.9, "unit": "%"}, {"measurement": "inhibition", "setting": "[14]", "result": "inactive"}, {"measurement": "Activity", "setting": "HCT-116 [15]", "result": 13.3, "unit": "%"}, {"measurement": "inhibition", "setting": "Focal adhesion kinase 1 [16]", "result": "Dose-dependent effect"}, {"measurement": "Activity", "setting": "[17]", "result": 50, "unit": "%"}, {"measurement": "viability at 0.5 µM", "setting": "HCT-116 [18]", "result": 62.9, "unit": "%"}, {"measurement": "Activity", "setting": "U-87 MG [19]", "result": 0.756, "unit": "%"}, {"measurement": "IC50", "setting": "[20]", "result": 520, "unit": "nM"}, {"measurement": "inhibition", "setting": "Focal adhesion kinase 1 [21]", "result": "Dose-dependent effect"}, {"measurement": "Activity", "setting": "U-87 MG [22]", "result": 50, "unit": "%"}, {"measurement": "Activity", "setting": "[23]", "result": 58.8, "unit": "%"}, {"measurement": "Activity", "setting": "HCT-116 [24]", "result": 7.77, "unit": "%"}]}
